This is an account of results in ChEMBL document CHEMBL1131287, “Design, synthesis, and biological activities of potent and selective somatostatin analogues incorporating novel peptoid residues” (J Med Chem, 1998).

For orientation: Ki means a measure of affinity in units of concentration, obtained from inhibition or displacement. Low readings indicate a stronger hold on the target, high ones a looser hold on the target. In general, Kd refers to the constant that tells how readily two partners part at equilibrium. Higher therefore signals weaker binding.

What all share (format): cell-based
Assay [1] addresses T1, Somatostatin receptor type 1 (Homo sapiens, UniProt P30872). The experiment in a line: In vitro inhibition of radioligand binding to human somatostatin receptor (hsst1) expressed in CHO-K1 cells. In outline: (§1)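 Membranes from CHO-K1 clones stably expressing the hsst subtype (pCMV, G418-selected), washed in 50 mM Tris-HCl. Stopped by PEI-treated GF/C filtration. Specific binding was defined against 1000 nM SRIF-14.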

Assay [2] has as its target T2, Somatostatin receptor type 2 (Homo sapiens, UniProt P30874). The experiment in a line: In vitro inhibition of radioligand binding to human somatostatin receptor (hsst2) expressed in CHO cells. In outline: (§2)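 Competition binding on cell or membrane homogenates in 10 mM HEPES pH 7.5 with 0.5% BSA, 5 mM MgCl2 and 5 μg/mL bacitracin, 1 h at room temperature. Nonspecific binding with 1 μM SRIF14. Gamma counting, triplicates, nonlinear regression, reported as pKD.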

The target of assay [3] is T3, Somatostatin receptor type 4 (Homo sapiens, UniProt P31391). Put plainly: In vitro inhibition of radioligand binding to human somatostatin receptor (hsst4) expressed in CHO-K1 cells. A digest of the protocol:
as §1

The target of assay [4] is T4, Somatostatin receptor type 5 (Homo sapiens, UniProt P35346). Put plainly: In vitro inhibition of radioligand binding to human Somatostatin receptor type 5 expressed in CHO-K1 cells. In outline: as §1
T4 sequence (P35346 whole entry): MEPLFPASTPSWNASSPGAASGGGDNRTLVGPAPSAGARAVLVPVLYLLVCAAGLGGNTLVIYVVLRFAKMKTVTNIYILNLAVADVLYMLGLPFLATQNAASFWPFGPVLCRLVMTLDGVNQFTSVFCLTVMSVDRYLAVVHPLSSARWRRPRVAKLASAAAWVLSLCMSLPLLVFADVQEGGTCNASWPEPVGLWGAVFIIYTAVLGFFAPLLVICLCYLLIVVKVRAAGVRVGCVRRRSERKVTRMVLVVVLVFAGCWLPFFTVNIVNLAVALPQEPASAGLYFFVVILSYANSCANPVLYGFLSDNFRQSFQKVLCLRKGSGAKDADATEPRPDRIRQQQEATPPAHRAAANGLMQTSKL
Assay [5] has as its target T5, Somatostatin receptor type 3 (Homo sapiens, UniProt P32745). Put plainly: In vitro inhibition of radioligand binding to human somatostatin receptor (hsst3) expressed in CHO cells. A digest of the protocol: as §2
The target of assay [6] is T3, Somatostatin receptor type 4. The experiment in a line: In vitro inhibition of radioligand binding to human somatostatin receptor (hsst4) expressed in CHO cells. In outline: as §2
In assay [7] the target is T5, Somatostatin receptor type 3. The experiment in a line: In vitro inhibition of radioligand binding to human somatostatin receptor (hsst3) expressed in CHO-K1 cells. A digest of the protocol:
as §1

In assay [8] the target is T2, Somatostatin receptor type 2. The experiment in a line: In vitro inhibition of radioligand binding to human somatostatin receptor (hsst2) expressed in CHO-K1 cells. A digest of the protocol: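 hsst2 stably expressed in CHO-K1 cells; washed membranes were used. Radioligand was 0.05 nM [125I]MK-678, incubated 90 min at 25 °C in 50 mM HEPES pH 7.4 buffer with BSA, MgCl2 and protease inhibitors. Filtered on PEI-soaked GF/C filters. Specific binding was defined against 1000 nM MK-678.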

For assay [9], the target named is T4, Somatostatin receptor type 5. The experiment in a line: In vitro inhibition of radioligand binding to human Somatostatin receptor type 5 expressed in CCL-39 cells. A digest of the protocol: as §2
Assay [10] deals with T1, Somatostatin receptor type 1. Put plainly: In vitro inhibition of radioligand binding to human somatostatin receptor (hsst1) expressed in hSF6 cells. A digest of the protocol:
as §2

Molecules are shown by their SMILES. Square brackets hold non-standard residues; d marks the D form. Peptide text beside a SMILES is read from it. Where only a bound is given, the exact number is not on record here.

T2 sequence (P30874 whole entry): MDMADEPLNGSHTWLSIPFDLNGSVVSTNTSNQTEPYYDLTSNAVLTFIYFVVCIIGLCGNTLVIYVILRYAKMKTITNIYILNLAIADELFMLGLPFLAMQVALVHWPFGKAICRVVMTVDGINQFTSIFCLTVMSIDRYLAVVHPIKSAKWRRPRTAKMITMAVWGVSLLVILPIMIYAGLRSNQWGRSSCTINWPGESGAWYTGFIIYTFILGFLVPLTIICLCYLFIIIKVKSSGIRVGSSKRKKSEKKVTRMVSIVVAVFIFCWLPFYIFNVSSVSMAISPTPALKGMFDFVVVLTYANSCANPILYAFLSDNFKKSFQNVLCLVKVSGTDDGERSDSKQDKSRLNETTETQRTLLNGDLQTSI
T5 sequence (P32745 whole entry): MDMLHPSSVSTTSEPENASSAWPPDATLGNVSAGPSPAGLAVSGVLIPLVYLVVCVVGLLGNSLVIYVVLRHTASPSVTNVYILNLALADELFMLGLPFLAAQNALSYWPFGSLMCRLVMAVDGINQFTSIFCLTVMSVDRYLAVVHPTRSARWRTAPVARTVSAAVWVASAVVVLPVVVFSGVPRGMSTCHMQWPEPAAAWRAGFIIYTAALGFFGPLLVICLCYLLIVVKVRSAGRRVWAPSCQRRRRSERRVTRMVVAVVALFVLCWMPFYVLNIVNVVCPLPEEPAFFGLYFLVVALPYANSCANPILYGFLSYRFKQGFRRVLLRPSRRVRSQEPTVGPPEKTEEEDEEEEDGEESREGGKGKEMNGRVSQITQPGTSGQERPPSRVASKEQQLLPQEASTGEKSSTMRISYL
T1 sequence (P30872 whole entry): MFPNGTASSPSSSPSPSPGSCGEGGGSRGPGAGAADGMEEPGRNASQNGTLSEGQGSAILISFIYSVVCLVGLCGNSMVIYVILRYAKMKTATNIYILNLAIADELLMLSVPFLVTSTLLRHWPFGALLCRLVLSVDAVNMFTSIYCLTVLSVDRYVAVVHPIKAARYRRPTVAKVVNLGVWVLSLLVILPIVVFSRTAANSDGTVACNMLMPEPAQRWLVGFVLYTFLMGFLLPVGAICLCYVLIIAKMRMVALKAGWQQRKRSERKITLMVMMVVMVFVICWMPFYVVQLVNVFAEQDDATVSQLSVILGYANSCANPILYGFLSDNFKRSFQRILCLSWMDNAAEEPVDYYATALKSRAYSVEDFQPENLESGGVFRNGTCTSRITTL
T3 sequence (P31391 whole entry): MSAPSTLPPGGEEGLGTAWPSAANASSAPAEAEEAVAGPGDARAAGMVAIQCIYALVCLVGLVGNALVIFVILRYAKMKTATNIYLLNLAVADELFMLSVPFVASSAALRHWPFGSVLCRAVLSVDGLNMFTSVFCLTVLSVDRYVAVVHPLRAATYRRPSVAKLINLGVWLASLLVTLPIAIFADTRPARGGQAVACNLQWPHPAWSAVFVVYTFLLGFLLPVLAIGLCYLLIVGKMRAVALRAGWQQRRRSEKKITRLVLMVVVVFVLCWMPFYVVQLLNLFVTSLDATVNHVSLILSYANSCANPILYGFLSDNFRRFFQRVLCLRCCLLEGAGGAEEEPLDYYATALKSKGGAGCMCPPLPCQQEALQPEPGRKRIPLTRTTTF

Regarding `C[C@@H](O)[C@@H]1NC(=O)[C@H](CCCCN)NC(=O)[C@@H](Cc2c[nH]c3ccccc23)NC(=O)[C@H](Cc2ccccc2)NC(=O)CN([C@@H](C)c2ccccc2)C(=O)[C@H](Cc2ccccc2)NC1=O`, the Ki in assay [1] (cho-k1) was greater than 1000 nM; in [3] (cho-k1) it was 987 nM; in assay [4] (cho-k1), 87 nM; in assay [7] (cho-k1), 797 nM; in assay [8] (cho-k1), 29.5 nM. Also, the Kd was 6.17 nM in assay [2] (cho); 339 nM in [5] (cho); 2630 nM in [6] (cho); 115 nM in assay [9] (ccl-39); 13200 nM in assay [10].

For the compound `C[C@H](c1ccccc1)N1CC(=O)N[C@@H](Cc2ccccc2)C(=O)N[C@H](Cc2c[nH]c3ccccc23)C(=O)N[C@@H](CCCCN)C(=O)N[C@@H]([C@@H](C)O)C(=O)N[C@@H](Cc2ccccc2)C1=O`, the Ki was greater than 1000 nM in assay [1] (cho-k1); greater than 1000 nM in assay [3] (cho-k1); 33.5 nM in assay [4] (cho-k1); 425 nM in [7] (cho-k1); 2.33 nM in [8] (cho-k1). Moreover, the Kd in assay [2] (cho) is 2.04 nM; in assay [5] (cho) it was 407 nM; in assay [6] (cho) it was 4170 nM; in [9] (ccl-39), 288 nM; in [10], 3550 nM.

For `C[C@@H](O)[C@@H]1NC(=O)[C@H](CCCCN)NC(=O)[C@@H](Cc2c[nH]c3ccccc23)NC(=O)[C@H](Cc2ccccc2)NC(=O)CN(Cc2ccccc2)C(=O)[C@H](Cc2ccccc2)NC1=O`, the Ki was greater than 1000 nM in assay [1] (cho-k1); greater than 1000 nM in assay [3] (cho-k1); 101 nM in assay [4] (cho-k1); 253 nM in assay [7] (cho-k1); 6.98 nM in assay [8] (cho-k1). For the same compound, the Kd in [2] (cho) was 2.95 nM; in assay [5] (cho) it was 282 nM; in [6] (cho), 4680 nM; in assay [9] (ccl-39) it was 69 nM; in [10], 7080 nM.

Consider `C[C@@H](O)[C@@H]1NC(=O)[C@H](CCCCN)NC(=O)[C@@H](Cc2c[nH]c3ccccc23)NC(=O)[C@H](Cc2ccccc2)NC(=O)[C@@H]2CCCN2C(=O)[C@H](Cc2ccccc2)NC1=O` (cyclo(PF[dW]KTF)), for which the Ki in [1] was greater than 1000 nM; in assay [3], greater than 1000 nM; in [4], 25 nM; in assay [7], 129 nM; in assay [8], 5.1 nM. Also, the Kd in assay [2] was 0.76 nM; in assay [5], 525 nM; in assay [6], 8910 nM; in assay [9], 7.6 nM; in assay [10] it was 4570 nM.
